Converted amounts (≈) assume the structure as drawn.
Tests used:
Klebsiella pneumoniae = assay: In vitro antibacterial activity of compound against Klebsiella pneumoniae ISM; assay type: functional
[1] = system: Mycobacterium scrofulaceum; assay: In vitro activity of compound against slowly growing Mycobacterium scrofulaceum 1292; assay type: functional
Procedure, shortened: (§1)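 Medium was Middlebrook 7H10 agar with 2% glycerol and 10% OADC. Organisms from Loevenstein-Jensen slants were grown in 7H9 broth with 0.5% Tween and 10% OADC, adjusted to McFarland no. 1, and spotted with a multipoint inoculator. Sealed plates were incubated at 22, 30 or 37 °C for 4-20 days depending on strain.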

[2] = system: Mycobacterium scrofulaceum; assay: In vitro activity of compound against slowly growing Mycobacterium scrofulaceum 1293; assay type: functional; procedure, shortened: as §1
[3] = system: Mycobacterium scrofulaceum; assay: In vitro activity of compound against slowly growing Mycobacterium scrofulaceum 1297; assay type: functional; procedure, shortened: as §1
[4] = system: Mycobacterium scrofulaceum; assay: In vitro activity of compound against slowly growing Mycobacterium scrofulaceum 1301; assay type: functional; procedure, shortened: as §1
Mycobacterium xenopi [5] = assay: In vitro activity compound against slowly growing Mycobacterium xenopi 1446; assay type: functional; procedure, shortened: as §1
Mycobacterium xenopi [6] = assay: In vitro activity of compound against slowly growing Mycobacterium xenopi 554; assay type: functional; procedure, shortened: as §1
Mycobacterium xenopi [7] = assay: In vitro activity of compound against slowl growingy Mycobacterium xenopi 555; assay type: functional; procedure, shortened: as §1
Mycolicibacterium phlei [8] = assay: In vitro activity of compound against rapidly growing Mycobacterium phlei 141; assay type: functional; procedure, shortened: as §1
Mycolicibacterium phlei [9] = assay: In vitro activity of compound against rapidly growing Mycobacterium phlei 1283; assay type: functional; procedure, shortened: as §1
Mycolicibacterium phlei [10] = assay: In vitro activity of compound against rapidly growing Mycobacterium phlei 1289; assay type: functional; procedure, shortened: as §1
Mycobacterium kansasii [11] = assay: In vitro activity compound against slowly growing Mycobacterium kansasii 1298; assay type: functional; procedure, shortened: as §1
Mycobacterium kansasii [12] = assay: In vitro activity of compound against slowly growing Mycobacterium kansasii 1299; assay type: functional; procedure, shortened: as §1
Mycobacterium marinum [13] = assay: In vitro activity of compound against slowly growing Mycobacterium marinum 1388; assay type: functional; procedure, shortened: as §1
Mycobacterium marinum [14] = assay: In vitro activity of compound against slowly growing Mycobacterium marinum 1390; assay type: functional; procedure, shortened: as §1
Mycobacterium marinum [15] = assay: In vitro activity of compound against slowly growing Mycobacterium marinum 1391; assay type: functional; procedure, shortened: as §1
[16] = system: Mycolicibacterium fortuitum; assay: In vitro activity of compound against rapidly growing Mycobacterium fortuitum 114; assay type: functional; procedure, shortened: as §1
[17] = system: Mycolicibacterium fortuitum; assay: In vitro activity of compound against rapidly growing Mycobacterium fortuitum 1285; assay type: functional; procedure, shortened: as §1
[18] = system: Mycolicibacterium fortuitum; assay: In vitro activity of compound against rapidly growing Mycobacterium fortuitum 1287; assay type: functional; procedure, shortened: as §1
[19] = system: Mycolicibacterium fortuitum; assay: In vitro activity compound against rapidly growing Mycobacterium fortuitum 1302; assay type: functional; procedure, shortened: as §1
[20] = system: Mycolicibacterium fortuitum; assay: In vitro activity of compound against rapidly growing Mycobacterium fortuitum 140; assay type: functional; procedure, shortened: as §1
[21] = system: Mycolicibacterium fortuitum; assay: In vitro activity compound against rapidly growing Mycobacterium fortuitum 1440; assay type: functional; procedure, shortened: as §1
[22] = system: Mycolicibacterium fortuitum; assay: In vitro activity of compound against rapidly growing Mycobacterium fortuitum 646; assay type: functional; procedure, shortened: as §1
Mycobacterium gordonae [23] = assay: In vitro activity of compound against slowly growing Mycobacterium gordonae 1294; assay type: functional; procedure, shortened: as §1
Mycobacterium gordonae [24] = assay: In vitro activity of compound against slowly growing Mycobacterium gordonae 1441; assay type: functional; procedure, shortened: as §1
Mycobacterium kansasii [25] = assay: In vitro activity compound against slowly growing Mycobacterium kansasii 1291; assay type: functional; procedure, shortened: as §1
[26] = system: Mycolicibacterium flavescens; assay: In vitro activity of compound against rapidly growing Mycobacterium flavescens 1284; assay type: functional; procedure, shortened: as §1
[27] = system: Mycolicibacterium flavescens; assay: In vitro activity of compound against rapidly growing Mycobacterium flavescens 1286; assay type: functional; procedure, shortened: as §1
Mycobacterium marinum [28] = assay: In vitro activity of compound against slowly growing Mycobacterium marinum 1392 h; assay type: functional; procedure, shortened: as §1
Mycobacterium marinum [29] = assay: In vitro activity of compound against slowly growing Mycobacterium marinum 1393; assay type: functional; procedure, shortened: as §1
Mycobacterium marinum [30] = assay: In vitro activity of compound against slowly growing Mycobacterium marinum 1394; assay type: functional; procedure, shortened: as §1
Mycobacterium marinum [31] = assay: In vitro activity of compound against slowly growing Mycobacterium marinum 1447; assay type: functional; procedure, shortened: as §1
[32] = system: Mycobacterium tuberculosis; assay: In vitro antibacterial activity of compound against Mycobacterium tuberculosis H37Rv ATCC 9660; assay type: functional
Mycobacterium avium = assay: 50% inhibition of the 20 Mycobacterium (MAC) avium complex clinical isolates; assay type: functional
Procedure, shortened: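 Agar-dilution MICs, 2-fold dilutions over 128-0.0001 μg/mL, on Middlebrook 7H10 agar with 2% glycerol and 10% OADC. Organisms from Loevenstein-Jensen slants were grown in 7H9 broth with 0.5% Tween and 10% OADC, adjusted to McFarland no. 1, and spotted with a multipoint inoculator. Plates were sealed and incubated at 22, 30 or 37 °C for 4-20 days depending on strain.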

Neisseria gonorrhoeae = assay: In vitro antibacterial activity of compound against Neisseria gonorrhoeae ISM 68/126; assay type: functional
Pseudomonas aeruginosa = assay: In vitro antibacterial activity of compound against Pseudomonas aeruginosa ATCC 10145; assay type: functional
Procedure, shortened: (§2)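 Twofold microdilution MIC in Iso-Sensitest broth over 128-0.0001 µg/mL. Inoculum was 10^4 cfu/mL, with incubation at 37 °C for 18-24 h.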

Staphylococcus aureus [33] = assay: Activity in the murine model (OS route) of Staphylococcus aureus tour septicemia; assay type: functional
Procedure, shortened: (§3)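 Male and female CD1 mice (18-22 g) were infected ip with S. aureus Tour. The challenge was set so untreated mice died within 48 h. Groups were five mice, dosed once daily for 3 days starting immediately after infection. ED50 was calculated on day 10 from the percentage surviving at each dose.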

Staphylococcus aureus [34] = assay: Activity in the murine model (subcutaneous route) of Staphylococcus aureus tour septicemia; assay type: functional; settings: sc; procedure, shortened: as §3
[35] = system: Staphylococcus epidermidis; assay: In vitro antibacterial activity of compound against Staphylococcus epidermidis ATCC 12228; assay type: functional; procedure, shortened: as §2
Streptococcus pyogenes = assay: In vitro antibacterial activity of compound against Streptococcus pyogenes C 203 SKF 13400; assay type: functional
Procedure, shortened: (§4)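 Streptococcal MICs were run by twofold microdilution in Todd-Hewitt broth over 128-0.0001 µg/mL. Inoculum was 10^4 cfu/mL, with incubation at 37 °C for 18-24 h.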

Staphylococcus aureus [36] = assay: In vitro antibacterial activity of compound against Staphylococcus aureus Tour L 165; assay type: functional; procedure, shortened: as §2
Streptococcus pneumoniae = assay: In vitro antibacterial activity of compound against Streptococcus pneumoniae UC 41; assay type: functional; procedure, shortened: as §4
Enterococcus faecalis = assay: In vitro antibacterial activity of compound against Streptococcus faecalis ATCC 7080.; assay type: functional; procedure, shortened: as §2
[37] = system: Mycolicibacterium fortuitum; assay: In vitro activity of compound against rapidly growing Mycobacterium fortuitum 645; assay type: functional; procedure, shortened: as §1
Haemophilus influenzae = assay: In vitro antibacterial activity of compound against Haemophilus influenzae ATCC 19418; assay type: functional
Mycobacterium xenopi [38] = assay: In vitro activity of compound against slowly growing Mycobacterium xenopi 556; assay type: functional; procedure, shortened: as §1
Mycobacteroides chelonae = assay: In vitro activity of compound against rapidly growing Mycobacterium chelonae 1443

## COC1/C=C/OC2(C)Oc3c(C)c(O)c4c(O)c(c(C=NN5CCN(C6CCCC6)CC5)c(O)c4c3C2=O)NC(=O)/C(C)=C\C=C\C(C)C(O)C(C)C(O)C(C)C(OC(C)=O)C1C (configuration not stated)
Klebsiella pneumoniae
  MIC: 32 mg/L (≈ 36.5 µM)
[1]
  MIC: 0.016 mg/L (≈ 0.0182 µM)
[2]
  MIC: 0.032 mg/L (≈ 0.0365 µM)
[3]
  MIC: 0.063 mg/L (≈ 0.0718 µM)
[4]
  MIC: 4 mg/L (≈ 4.56 µM)
Mycobacterium xenopi [5]
  MIC: 0.25 mg/L (≈ 0.285 µM)
Mycobacterium xenopi [6]
  MIC: 0.25 mg/L (≈ 0.285 µM)
Mycobacterium xenopi [7]
  MIC: 0.25 mg/L (≈ 0.285 µM)
Mycolicibacterium phlei [8]
  MIC: 0.016 mg/L (≈ 0.0182 µM)
Mycolicibacterium phlei [9]
  MIC: 0.063 mg/L (≈ 0.0718 µM)
Mycolicibacterium phlei [10]
  MIC: 2 mg/L (≈ 2.28 µM)
Mycobacterium kansasii [11]
  MIC: 0.063 mg/L (≈ 0.0718 µM)
Mycobacterium kansasii [12]
  MIC: 2 mg/L (≈ 2.28 µM)
Mycobacterium marinum [13]
  MIC: 0.125 mg/L (≈ 0.143 µM)
Mycobacterium marinum [14]
  MIC: 0.5 mg/L (≈ 0.57 µM)
Mycobacterium marinum [15]
  MIC: 0.125 mg/L (≈ 0.143 µM)
[16]
  MIC: 32 mg/L (≈ 36.5 µM)
[17]
  MIC: 4 mg/L (≈ 4.56 µM)
[18]
  MIC: 1 mg/L (≈ 1.14 µM)
[19]
  MIC: 0.5 mg/L (≈ 0.57 µM)
[20]
  MIC: 32 mg/L (≈ 36.5 µM)
[21]
  MIC: 32 mg/L (≈ 36.5 µM)
[22]
  MIC: 32 mg/L (≈ 36.5 µM)
Mycobacterium gordonae [23]
  MIC: 0.5 mg/L (≈ 0.57 µM)
Mycobacterium gordonae [24]
  MIC: 1 mg/L (≈ 1.14 µM)
Mycobacterium kansasii [25]
  MIC: 4 mg/L (≈ 4.56 µM)
[26]
  MIC: 32 mg/L (≈ 36.5 µM)
[27]
  MIC: 0.125 mg/L (≈ 0.143 µM)
Mycobacterium marinum [28]
  MIC: 0.125 mg/L (≈ 0.143 µM)
Mycobacterium marinum [29]
  MIC: 0.125 mg/L (≈ 0.143 µM)
Mycobacterium marinum [30]
  MIC: 0.125 mg/L (≈ 0.143 µM)
Mycobacterium marinum [31]
  MIC: 0.125 mg/L (≈ 0.143 µM)
[32]
  MIC: 0.063 mg/L (≈ 0.0718 µM)
Mycobacterium avium
  MIC50: 1 mg/L (≈ 1.14 µM)
Neisseria gonorrhoeae
  MIC: 0.5 mg/L (≈ 0.57 µM)
Pseudomonas aeruginosa
  MIC: 8 mg/L (≈ 9.12 µM)
Staphylococcus aureus [33]
  ED50: 0.22 mg/kg
Staphylococcus aureus [34]
  ED50: 0.18 mg/kg
[35]
  MIC: 0.063 mg/L (≈ 0.0718 µM)
Streptococcus pyogenes
  MIC: 0.063 mg/L (≈ 0.0718 µM)
Staphylococcus aureus [36]
  MIC: 0.063 mg/L (≈ 0.0718 µM)
Streptococcus pneumoniae
  MIC: 0.063 mg/L (≈ 0.0718 µM)
Enterococcus faecalis
  MIC: 2 mg/L (≈ 2.28 µM)
[37]
  MIC: 2 mg/L (≈ 2.28 µM)
Haemophilus influenzae
  MIC: 0.5 mg/L (≈ 0.57 µM)
Mycobacterium xenopi [38]
  MIC: 0.5 mg/L (≈ 0.57 µM)
Mycobacteroides chelonae
  MIC: > 128 mg/L

Reference: ChEMBL document CHEMBL1124774, “Synthesis and biological activity of some derivatives of rifamycin P” (1990)
